Assay results reported in ChEMBL document CHEMBL6182829, “Developing peptide-based fusion inhibitors as an antiviral strategy utilizing coronin 1 as a template” (RSC Med Chem, 2025).
Active and inactive are the calls of the source. The rule behind the calls is not given here. Where a SMILES comes first, the peptide text is derived from it.

Tests used:
[1] = system: Lipid bilayer; test: Inhibition of PEG-induced DOPC/DOPE/DOPG/CH (50/30/10/10 mol%) (10 CH) small unilamellar vesicles fusion assessed as content mixing at 1:100 compound: lipid concentration preincubated for 10 mins followed by PEG addition by spectrofluorometric analysis (reference value: 33 %)
Method in brief: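 Tb3+-loaded (8 mM TbCl3) and DPA-loaded (80 mM) SUVs, external probe removed by Sephadex G-75, mixed 1:1 at 200 μM total lipid in 10 mM TES, 100 mM NaCl, 1 mM EDTA, 1 mM CaCl2, pH 7.4, 37 °C; 2 μM peptide added 10 min before 6% (w/v) PEG; Tb/DPA fluorescence rise over time, normalized with detergent; inhibition relative to no-peptide control.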

[2] = system: Lipid bilayer; test: Inhibition of PEG-induced DOPC/DOPE/DOPG/CH (40/30/10/20 mol%) (20 CH) small unilamellar vesicles fusion assessed as content mixing at 1:100 compound: lipid concentration preincubated for 10 mins followed by PEG addition by spectrofluorometric analysis
Method in brief: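 Content mixing by Tb3+/DPA complex fluorescence. Vesicles loaded with 8 mM TbCl3 or 80 mM DPA, external probe removed by gel filtration. Mixed 1:1 at 200 μM lipid; peptide 2 μM added 10 min before 6% (w/v) PEG, 37 °C. Normalised to co-encapsulated and detergent-treated samples.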

CC[C@H](C)[C@H](NC(=O)[C@H](CC(C)C)NC(=O)[C@H](C)NC(=O)[C@@H](NC(=O)[C@H](Cc1ccccc1)NC(=O)[C@H](CCCCN)NC(=O)[C@@H]1CCCN1C(=O)[C@H](CC(N)=O)NC(=O)[C@@H](NC(=O)[C@H](C)NC(=O)[C@H](CS)NC(=O)[C@H](Cc1ccccc1)NC(=O)CNC(=O)[C@H](CO)NC(=O)[C@H](CC(=O)O)NC(=O)[C@H](Cc1c[nH]c2ccccc12)NC(=O)[C@@H](NC(=O)[C@@H](N)[C@@H](C)O)[C@@H](C)O)C(C)C)C(C)C)C(=O)N[C@@H](CS)C(=O)N[C@@H](CCC(=O)O)C(=O)N[C@@H](C)C(=O)N[C@@H](CO)C(=O)NCC(=O)O (H-TTWDSGFCAVNPKFVALICEASG-OH)
inhibition [1]: 5%
inhibition [2]: inactive
